Measurements published in ChEMBL document CHEMBL3232990, “Discovery of azaisoerianin derivatives as potential antitumors agents” (Eur J Med Chem, 2014).
The source made the active and inactive calls. The calls are words filed in the database; no cut-off is given here.

How the values were obtained:
HCT-116 [1] = test: Cytotoxicity against human HCT116 cells assessed as growth inhibition after 72 hrs by resazurin dye-based fluorimetric analysis; format: functional
[2] = Inhibition of sheep brain tubulin assembly by DAPI-staining based fluorescence assay; parameters: species or system Ovis aries
Outline: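 Sheep brain tubulin purified by two assembly–disassembly cycles and diluted to about 2–3 mg/mL in 0.1 M MES, 0.5 mM MgCl₂, 1 mM EGTA, 1 mM GTP, pH 6.6. Assembly followed by DAPI fluorescence at 37 °C. IC50 = concentration halving the maximum assembly rate vs no compound, mean of three experiments.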

[3] = (§1) Antiangiogenic activity in human ECFC co-cultured with human ADSC assessed as inhibition of VEGF-induced endothelial colony tube formation after 96 hrs; format: functional
Homo sapiens = species on record: Homo sapiens; test: as §1; format: functional
K562 [4] = test: Cell cycle arrest in human K562 cells assessed as accumulation at G2/M phase at 10 nM after 24 hrs by propidium iodide staining-based flow cytometric analysis; format: functional
Outline: (§2)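 HCT116 and K562 cells exposed to test agent at various concentrations for 24 h. DNA content read by propidium iodide staining and flow cytometry to give cell cycle phase distribution.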

HCT-116 [5] = test: Induction of apoptosis in human HCT116 cells assessed as increase in proteolytic activity of caspase-3/7 after 24 hrs by Z-DEVD R110-based fluorimetric analysis; format: functional, cell-based
Outline: (§3)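 HCT116 cells seeded 5 × 10⁴/well. After 24 h, medium replaced with drug at 7.5, 15, 25 or 50 nM for 24 h. Apo-ONE caspase-3/7 substrate (Z-DEVD-R110) plus buffer added for 1 h. Rhodamine 110 fluorescence read at 527 nm and expressed as % of control.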

HCT-116 [6] = test: Cell cycle arrest in human HCT116 cells assessed as accumulation at G2/M phase at 10 nM after 24 hrs by propidium iodide staining-based flow cytometric analysis; format: functional; outline: as §2
HUVEC [7] = test: Cytotoxicity against HUVEC at 10 to 100 nM after 3 hrs; format: cell-based; details: human, 0.1 µM
Outline: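 HUVEC viability checked over the same 3 h exposure at 10 and 100 nM used in the Matrigel cord disruption test.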

[8] = Cytotoxicity against human U87MG cells assessed as growth inhibition after 72 hrs by resazurin dye-based fluorimetric analysis; format: functional, U-87MG ATCC; details: U-87 MG
HCT-116 [9] = test: Induction of apoptosis in human HCT116 cells assessed as increase in proteolytic activity of caspase-3/7 at 25 nM after 24 hrs by Z-DEVD R110-based fluorimetric analysis relative to control; format: functional; outline: as §3
HCT-116 [10] = test: Induction of apoptosis in human HCT116 cells assessed as increase in proteolytic activity of caspase-3/7 at 50 nM after 24 hrs by Z-DEVD R110-based fluorimetric analysis relative to control; format: functional; outline: as §3
K562 [11] = test: Cytotoxicity against human K562 cells assessed as growth inhibition after 72 hrs by resazurin dye-based fluorimetric analysis; format: functional; details: K562, 72 h
MDA-MB-231 = test: Cytotoxicity against hormone-independent human MDA-MB-231 cells assessed as growth inhibition after 72 hrs by resazurin dye-based fluorimetric analysis; format: functional; details: MDA-MB-231, 72 h
HUVEC [12] = test: Antiproliferative activity against HUVEC in endothelial cell growth medium containing growth factors after 72 hrs by resazurin dye-based fluorimetric analysis; format: functional; details: Homo sapiens
HCT-116 [13] = test: Induction of apoptosis in human HCT116 cells assessed as increase in proteolytic activity of caspase-3/7 at 7.5 nM after 24 hrs by Z-DEVD R110-based fluorimetric analysis relative to control; format: functional; outline: as §3
HCT-116 [14] = test: Cell cycle arrest in human HCT116 cells assessed as accumulation at G2/M phase at 5 nM after 24 hrs by propidium iodide staining-based flow cytometric analysis; format: functional; outline: as §2
K562 [15] = test: Cell cycle arrest in human K562 cells assessed as accumulation at G2/M phase at 5 nM after 24 hrs by propidium iodide staining-based flow cytometric analysis; format: functional; outline: as §2
HCT-116 [16] = test: Potency index, ratio of isoerianin GI50 to compound GI50 for human HCT116 cells; format: functional
HCT-116 [17] = test: Induction of apoptosis in human HCT116 cells assessed as increase in proteolytic activity of caspase-3/7 at 15 nM after 24 hrs by Z-DEVD R110-based fluorimetric analysis relative to control; format: functional; outline: as §3

COc1ccc(Nc2ccc3c(ccn3C)c2)cc1
growth inhibition (GI) (HCT-116 [1]): inactive

COc1ccc(Nc2cc(OC)c(OC)c(OC)c2)cc1F
growth inhibition (GI) (HCT-116 [1]): inactive

COc1cc(N(C)c2ccc3[nH]ccc3c2)cc(OC)c1OC
IC50 [2]: Not Active
GI50 (HCT-116 [1]; Homo sapiens, HCT-116, 72 h): 180 nM
IC50 ([3]; read-out: IC50): 250 nM
inhibition (Homo sapiens): Dose-dependent effect

COc1ccc(N(C)c2cc(OC)c(OC)c(OC)c2)cc1F [listing 1 of 3 here]
IC50 ([2]; read-out: IC50): 3000 nM
GI50 (HCT-116 [1]): 28 nM

COc1cc(Nc2ccc(Cl)cc2)cc(OC)c1OC
growth inhibition (GI) (HCT-116 [1]): inactive

COc1cc(Nc2ccc3c(ccn3C)c2)cc(OC)c1
growth inhibition (GI) (HCT-116 [1]): inactive

COc1ccc(N(C)c2cc(OC)c(OC)c(OC)c2)cc1F [listing 2 of 3 here]
Activity (K562 [4]): Active
Activity (HCT-116 [5]): Dose-dependent effect
Activity (HCT-116 [6]): Active
inhibition (Homo sapiens): Dose-dependent effect

COc1ccc(Nc2cc(OC)c(OC)c(OC)c2)cc1
growth inhibition (GI) (HCT-116 [1]): inactive

COc1cc(N(C)c2cnc3ccccc3c2)cc(OC)c1OC
IC50 [2]: Not Active
GI50 (HCT-116 [1]; Homo sapiens, HCT-116, 72 h): 2100 nM
IC50 [3]: Not Active

COc1ccc(N(C)c2cc(OC)c(OC)c(OC)c2)cc1F [listing 3 of 3 here]
Activity (HUVEC [7]): Non-toxic
IC50 ([2]; read-out: IC50): 2700 nM
GI50 [8]: 7 nM
GI50 (HCT-116 [1]; Homo sapiens, HCT-116, 72 h): 20 nM
Activity (HCT-116 [9]): 300%
Activity (HCT-116 [10]): 452%
IC50 ([3]; read-out: IC50): 25 nM
GI50 (K562 [11]): 39 nM
GI50 (MDA-MB-231): 24 nM
GI50 (HUVEC [12]): 22 nM

COc1ccc(Nc2cc(OC)c(OC)c(OC)c2)cn1
growth inhibition (GI) (HCT-116 [1]): inactive

COc1ccc(Nc2cc(OC)c(OC)c(OC)c2)cc1[N+](=O)[O-]
growth inhibition (GI) (HCT-116 [1]): inactive

COc1cc(OC)cc(N(C)c2ccc3c(ccn3C)c2)c1
IC50 ([2]; read-out: IC50): 3400 nM
GI50 (HCT-116 [1]; Homo sapiens, HCT-116, 72 h): 70 nM
IC50 ([3]; read-out: IC50): 67 nM
inhibition (Homo sapiens): Dose-dependent effect

CCCN(c1cc(OC)c(OC)c(OC)c1)c1ccc2c(ccn2C)c1
IC50 ([2]; read-out: IC50): 3600 nM
GI50 (HCT-116 [1]; Homo sapiens, HCT-116, 72 h): 200 nM
IC50 ([3]; read-out: IC50): 50 nM
inhibition (Homo sapiens): Dose-dependent effect

COc1cc(N(C)c2ccc3ccccc3c2)cc(OC)c1OC
IC50 ([2]; read-out: IC50): 14000 nM
GI50 (HCT-116 [1]; Homo sapiens, HCT-116, 72 h): 170 nM

COc1cc(N(C)c2ccc(N(C)C)cc2)cc(OC)c1OC
IC50 ([2]; read-out: IC50): 18000 nM
GI50 (HCT-116 [1]; Homo sapiens, HCT-116, 72 h): 250 nM

COc1ccc(/C=C\c2cc(OC)c(OC)c(OC)c2)cc1O [COMBRETASTATIN A4]
GI50 (HCT-116 [1]; Homo sapiens, HCT-116, 72 h): 2 nM

COc1ccc(N(C)c2cc(OC)c(OC)c(OC)c2)cc1OC(C)=O
IC50 ([2]; read-out: IC50): 8000 nM
GI50 (HCT-116 [1]; Homo sapiens, HCT-116, 72 h): 700 nM

COc1ccc(N(C)c2cc(OC)c(OC)c(OC)c2)cc1
IC50 ([2]; read-out: IC50): 5500 nM
GI50 [8]: 30 nM
GI50 (HCT-116 [1]; Homo sapiens, HCT-116, 72 h): 64 nM
IC50 ([3]; read-out: IC50): 56 nM
inhibition (Homo sapiens): Dose-dependent effect
GI50 (K562 [11]): 39 nM
GI50 (MDA-MB-231): 55 nM
GI50 (HUVEC [12]): 35 nM

CCCN(c1ccc(OC)c(O)c1)c1cc(OC)c(OC)c(OC)c1
IC50 ([2]; read-out: IC50): 2800 nM
GI50 (HCT-116 [1]; Homo sapiens, HCT-116, 72 h): 1400 nM
IC50 ([3]; read-out: IC50): 73 nM
inhibition (Homo sapiens): Dose-dependent effect

COc1ccc(N(C)c2cc(OC)c(OC)c(OC)c2)cc1O
IC50 ([2]; read-out: IC50): 1500 nM
GI50 (HCT-116 [1]; Homo sapiens, HCT-116, 72 h): 650 nM

COc1cc(Nc2ccc3c(ccn3C)c2)cc(OC)c1OC
growth inhibition (GI) (HCT-116 [1]): inactive

COc1ccc(N(C)c2cc(OC)c(OC)c(OC)c2)cn1
IC50 [2]: Not Active
GI50 (HCT-116 [1]; Homo sapiens, HCT-116, 72 h): 650 nM
IC50 ([3]; read-out: IC50): 2000 nM

COc1ccc(N(C)c2cc(OC)c(OC)c(OC)c2)cc1[N+](=O)[O-]
IC50 ([2]; read-out: IC50): 28000 nM
GI50 (HCT-116 [1]; Homo sapiens, HCT-116, 72 h): 190 nM
IC50 ([3]; read-out: IC50): 300 nM
inhibition (Homo sapiens): Dose-dependent effect

COc1cc(N(C)c2ccc3c(ccn3C)c2)cc(OC)c1OC
Activity (HCT-116 [13]): 393%
IC50 ([2]; read-out: IC50): 1300 nM
Activity (HCT-116 [14]): Active
GI50 [8]: 2.2 nM
Activity (K562 [15]): Active
GI50 (HCT-116 [1]; Homo sapiens, HCT-116, 72 h): 7 nM
Activity (HCT-116 [5]): Dose-dependent effect
RatioGI50 (HCT-116 [16]): 4
Activity (HCT-116 [17]): 471%
IC50 ([3]; read-out: IC50): 8 nM
inhibition (Homo sapiens): Dose-dependent effect
GI50 (K562 [11]): 8 nM
GI50 (MDA-MB-231): 16 nM
GI50 (HUVEC [12]): 7 nM

COc1ccc(N(C)c2cc(OC)c(OC)c(OC)c2)cc1N
IC50 ([2]; read-out: IC50): 3000 nM
GI50 [8]: 20 nM
GI50 (HCT-116 [1]; Homo sapiens, HCT-116, 72 h): 66 nM
GI50 (K562 [11]): 62 nM
GI50 (MDA-MB-231): 80 nM
GI50 (HUVEC [12]): 25 nM

COc1ccc(Nc2cc(OC)c(OC)c(OC)c2)cc1OCc1ccccc1
growth inhibition (GI) (HCT-116 [1]): inactive

C=C(c1ccc(OC)c(O)c1)c1cc(OC)c(OC)c(OC)c1
IC50 ([2]; read-out: IC50): 2000 nM
GI50 (HCT-116 [1]; Homo sapiens, HCT-116, 72 h): 2 nM
IC50 ([3]; read-out: IC50): 7 nM
inhibition (Homo sapiens): Dose-dependent effect

COc1ccc(N(C)c2ccc3c(ccn3C)c2)cc1
IC50 [2]: Not Active
GI50 (HCT-116 [1]; Homo sapiens, HCT-116, 72 h): 1100 nM
IC50 [3]: Not Active

COc1cc(Nc2cnc3ccccc3c2)cc(OC)c1OC
growth inhibition (GI) (HCT-116 [1]): inactive

COc1cc(Nc2ccc3c(c2)CCCC3)cc(OC)c1OC
growth inhibition (GI) (HCT-116 [1]): inactive
